Tests used:
[1] = target: GABA-A receptor; anion channel; assay: In vitro inhibition of [35S]TBPS binding to Gamma-aminobutyric acid A (GABA-A) receptor of rat brain cortical membranes in the presence of 5 uM GABA(high affinity); type: cell membranes, Membrane
Method in brief: (§1)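 Rat cortical P2 membranes, washed in 200 mM NaCl/50 mM Na-K phosphate pH 7.4, incubated 90 min at room temperature with 2 nM [35S]TBPS, 5 µM GABA and test drug in DMSO (final 0.5%). Nonspecific binding taken with 2 µM unlabeled TBPS. Filtration, then scintillation counting. Partial vs full and one- vs two-component models chosen by F-test. IC50 and Imax come from individual experiments, given as mean ± SEM of 3–4.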

[2] = tested on: Mus musculus; assay: Percent of animals (n=8) not exhibiting PTZ-induced ( Pentylentetrazol protection) seizures 10 min following a 10 mg/kg ip dose of steroid.; type: functional; conditions: route intraperitoneal
Method in brief: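 Male NSA mice (15-20 g), n = 8. […] Mice watched 30 min for clonic seizure (forelimb clonus ≥3 s). Read-out is the percent of mice protected.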

[3] = species: Rattus norvegicus; assay: (§2) The maximum inhibitory potency was calculated by fitting [35S]TBPS inhibition data to a sigmoid function (rat brain cortical P2 membranes) (low affinity); type: functional; method in brief: as §1
[4] = Slope value was determined
[5] = target: GABA-A receptor; alpha-1/beta-2/gamma-2 (Homo sapiens) (UniProt P14867+P47870+P18507); assay: Efficacy as fractional response (FR) relative to GABA maximum current elicited in the Xenopus oocytes; type: functional, cell-based; conditions: Oocyte
Method in brief: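 Xenopus oocytes expressing α1β2γ2L GABAA receptors (~1 ng each cRNA), two-electrode voltage clamp at -70 mV in frog Ringer's pH 7.4. GABA set to give ~5% of maximal current (1 mM GABA). Steroid co-applied with 0.3% DMSO. Response taken as potentiation plus any direct current, expressed as a fraction of GABA maximum, fit to a four-parameter logistic.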

[6] = target: T1, GABA-A receptor; alpha-1/beta-2/gamma-2 (Homo sapiens, UniProt P14867+P18507+P47870); assay: Steroid potentiation of 5% GABA responses in Xenopus oocytes expressing human alpha-1-beta-2-gamma-2L subunits of GABA-A receptor; type: functional, cell-based, Oocyte
T1 sequence (P14867 whole entry): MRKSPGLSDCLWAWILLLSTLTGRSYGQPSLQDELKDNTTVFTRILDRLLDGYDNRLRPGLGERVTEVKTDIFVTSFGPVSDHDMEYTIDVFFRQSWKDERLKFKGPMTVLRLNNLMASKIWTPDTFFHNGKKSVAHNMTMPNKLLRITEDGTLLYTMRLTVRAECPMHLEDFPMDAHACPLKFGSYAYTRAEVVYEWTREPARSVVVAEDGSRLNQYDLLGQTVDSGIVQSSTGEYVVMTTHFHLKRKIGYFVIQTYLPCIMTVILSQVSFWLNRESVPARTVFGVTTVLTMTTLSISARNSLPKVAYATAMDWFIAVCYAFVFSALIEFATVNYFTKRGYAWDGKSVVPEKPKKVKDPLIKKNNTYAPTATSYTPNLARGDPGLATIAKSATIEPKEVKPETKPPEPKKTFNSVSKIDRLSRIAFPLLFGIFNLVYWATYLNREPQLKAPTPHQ
T1 sequence (P47870 whole entry): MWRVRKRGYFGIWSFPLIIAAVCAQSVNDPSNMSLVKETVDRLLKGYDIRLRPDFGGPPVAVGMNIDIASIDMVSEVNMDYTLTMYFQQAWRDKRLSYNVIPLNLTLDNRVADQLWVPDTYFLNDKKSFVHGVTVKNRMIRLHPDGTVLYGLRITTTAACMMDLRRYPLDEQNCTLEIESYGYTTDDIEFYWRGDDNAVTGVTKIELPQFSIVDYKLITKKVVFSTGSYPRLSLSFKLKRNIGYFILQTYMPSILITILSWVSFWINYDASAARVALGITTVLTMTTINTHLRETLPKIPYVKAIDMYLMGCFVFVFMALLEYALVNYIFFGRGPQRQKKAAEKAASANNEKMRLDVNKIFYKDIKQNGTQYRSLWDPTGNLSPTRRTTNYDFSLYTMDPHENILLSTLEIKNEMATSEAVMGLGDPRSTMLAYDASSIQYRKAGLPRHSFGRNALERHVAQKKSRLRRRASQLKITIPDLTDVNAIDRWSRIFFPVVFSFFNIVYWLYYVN
T1 sequence (P18507 whole entry): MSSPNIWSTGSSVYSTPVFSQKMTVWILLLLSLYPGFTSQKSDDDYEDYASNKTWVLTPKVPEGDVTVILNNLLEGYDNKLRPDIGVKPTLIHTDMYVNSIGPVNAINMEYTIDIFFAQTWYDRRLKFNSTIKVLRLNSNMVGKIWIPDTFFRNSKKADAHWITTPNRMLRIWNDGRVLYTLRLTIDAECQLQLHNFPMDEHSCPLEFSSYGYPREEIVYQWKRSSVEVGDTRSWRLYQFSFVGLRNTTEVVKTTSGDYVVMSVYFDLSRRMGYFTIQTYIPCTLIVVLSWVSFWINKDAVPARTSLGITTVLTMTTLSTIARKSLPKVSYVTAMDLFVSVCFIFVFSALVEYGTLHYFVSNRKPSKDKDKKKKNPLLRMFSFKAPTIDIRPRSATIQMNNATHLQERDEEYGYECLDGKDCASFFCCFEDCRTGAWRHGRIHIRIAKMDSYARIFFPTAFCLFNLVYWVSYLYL
Method in brief: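 Xenopus oocytes injected with α1, β2, γ2L cRNAs (~1 ng each). Two-electrode voltage clamp at -70 mV in frog Ringer's, pH 7.4. GABA set to give about 5% of the maximal (1 mM GABA) current. Steroid stocks in DMSO diluted into Ringer's, DMSO 0.3%. Modulation is potentiation plus any direct steroid current, fitted to a four-parameter logistic. Mean ± SEM.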

[7] = target: T2, Gamma-aminobutyric acid receptor subunit gamma-1 (Rattus norvegicus, UniProt P23574); assay: In vitro inhibition of [35S]-TBPS binding to Gamma-aminobutyric acid A receptor in rat brain cortical membranes in the presence of 5 uM GABA (low affinity); type: functional, cell membranes, Membrane; method in brief: as §1
T2 sequence (P23574 whole entry): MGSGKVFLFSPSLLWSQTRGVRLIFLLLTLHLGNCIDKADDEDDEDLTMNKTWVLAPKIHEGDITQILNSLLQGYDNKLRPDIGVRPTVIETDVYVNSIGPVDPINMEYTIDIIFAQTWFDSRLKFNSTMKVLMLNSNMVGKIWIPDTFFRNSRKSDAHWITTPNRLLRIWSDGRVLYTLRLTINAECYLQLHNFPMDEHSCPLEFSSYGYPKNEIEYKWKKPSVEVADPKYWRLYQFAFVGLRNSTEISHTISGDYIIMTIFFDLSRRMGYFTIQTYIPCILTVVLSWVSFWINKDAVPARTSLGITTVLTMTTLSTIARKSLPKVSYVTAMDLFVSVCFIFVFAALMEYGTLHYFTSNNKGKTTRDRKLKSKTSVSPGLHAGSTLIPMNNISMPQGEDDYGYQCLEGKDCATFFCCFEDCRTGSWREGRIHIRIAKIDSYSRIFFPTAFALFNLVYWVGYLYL

[8] = species: Rattus norvegicus; assay: The maximum inhibitory potency was calculated by fitting [35S]TBPS inhibition data to a sigmoid function (rat brain cortical P2 membranes) (high affinity); type: functional; method in brief: as §1
[9] = target: GABA-A receptor; anion channel; assay: (§3) In vitro inhibition of [35S]TBPS binding to Gamma-aminobutyric acid A receptor in rat brain cortical membranes in the presence of 5 uM GABA (low affinity); type: cell membranes, Membrane; method in brief: as §1
[10] = The slope value for efficacy and response
Method in brief: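 Oocytes expressing α1β2γ2L GABAA receptors under two-electrode voltage clamp in frog Ringer's pH 7.4. GABA or steroid concentration-response data fitted to a four-parameter logistic equation to derive slope. Mean ± SEM.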

[11] = species: Rattus norvegicus; assay: (§4) The maximum inhibitory potency was calculated by fitting [35S]TBPS inhibition data to a sigmoid function (rat brain cortical P2 membranes); type: functional; method in brief: as §1
[12] = target: T2, Gamma-aminobutyric acid receptor subunit gamma-1; assay: In vitro for inhibition of [35S]TBPS binding in rat brain cortical membranes in the presence of 5 uM GABA in two-component inhibition curve; type: functional, cell membranes, Membrane; method in brief: as §1
[13] = target: GABA-A receptor; anion channel; assay: In vitro inhibition of [35S]TBPS binding to Gamma-aminobutyric acid A receptor in rat brain cortical membranes in the presence of 5 uM GABA (high affinity); type: cell membranes, Membrane
Method in brief: (§5)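 Rat cortical P2 membranes washed in 200 mM NaCl/50 mM Na-K phosphate pH 7.4, incubated 90 min at room temperature with 2 nM [35S]TBPS, 5 µM GABA and test drug in DMSO (final 0.5%). Nonspecific binding defined with 2 µM unlabeled TBPS. Filtration, scintillation counting. Fits to one- or two-component, full or partial inhibition models chosen by F-test; IC50 and Imax as mean ± SEM of individual experiments.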

[14] = target: GABA-A receptor; anion channel; assay: as §3; type: cell membranes, Membrane; method in brief: as §5; remark: listed apart in the source
[15] = Toxic dose that produces increase in hanging-wire failure; type: toxicity; conditions: mouse
Method in brief: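 Male NSA mice, 15–20 g, given steroid ip in 50% HP-β-CD 30 min before testing. Hanging wire of 2 mm diameter, 25 cm above padding. A pass means both hindpaws reach the wire within 5 s. Quantal scoring; TD50 with 95% confidence interval.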

[16] = tested on: Mus musculus; assay: Anticonvulsant potency that produces blockade of MES-induced seizures when administered intraperitoneally; type: functional; conditions: ip
Method in brief: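 Male NSA mice given steroid ip in 50% HP-β-CD 30 min before corneal electroshock (50 mA, 60 pulses/s, 0.8 ms pulses, 1 s). End-point is tonic hindlimb extension >90° within 30 s. Quantal dose-response; ED50 reported with 95% CI.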

[17] = species: Rattus norvegicus; assay: as §4; type: functional; method in brief: as §5; remark: listed apart in the source
[18] = tested on: Mus musculus; assay: Anticonvulsant potency that produces blockade of PTZ-induced seizures when administered intraperitoneally; type: functional; conditions: ip
Method in brief: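 Male NSA mice given steroid ip in 50% HP-β-CD 30 min before PTZ 85 mg/kg sc. Mice watched 30 min for forelimb clonus ≥3 s. Quantal dose-response; ED50 reported with 95% confidence interval.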

[19] = species: Rattus norvegicus; assay: as §2; type: functional; method in brief: as §5; remark: listed apart in the source
[20] = target: GABA-A receptor; anion channel; assay: In vitro inhibition of [35S]TBPS binding to gamma-aminobutyric-acid A receptor in rat brain cortical membranes in the presence of 5 uM GABA.; type: cell membranes, Membrane
Method in brief: as §1, with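 “F-test.” for “F-test. IC50 and Imax come from individual experiments, given as mean ± SEM of 3–4.”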

SMILES | IC50 [1] [nM] | PTZ protection [2] [%] | Imax [3] [%] | Slope [4] | Efficacy [5] | EC50 [6] [nM] | IC50 [7] [nM] | Imax [8] [%] | IC50 [9] [nM] | Slope [10] | Imax [11] [%] | IC50 [12] [nM] | IC50 [13] [nM] | IC50 [14] [nM] | TD50 [15] [mg/kg] | ED50 [16] [mg/kg] | Imax [17] [%] | ED50 [18] [mg/kg] | Imax [19] [%] | IC50 [20] [nM]
CC(=O)[C@H]1CC[C@H]2[C@@H]3CC[C@@H]4C[C@@](O)(C#Cc5ccccc5O)CC[C@]4(C)[C@H]3CC[C@]12C | 82 | 0 | 57 | 1.6 | 0.51 | 340 | 5100 | 30 |  |  |  |  |  |  |  |  |  |  |  | 
CC(=O)[C@H]1CC[C@H]2[C@@H]3CC[C@@H]4C[C@@](O)(C#Cc5ccc(C=O)cc5)CC[C@]4(C)[C@H]3CC[C@]12C | 67 | 0 | 54 |  | 0.88 | 31 |  | 44 | 1600 | 1.3 | 54 | 1600 |  |  |  |  |  |  |  | 
CC(=O)c1cccc(C#C[C@@]2(O)CC[C@@]3(C)[C@H](CC[C@@H]4[C@@H]3CC[C@]3(C)[C@@H](C(C)=O)CC[C@@H]43)C2)c1 |  | 0 | 65 |  |  |  |  | 34 |  |  |  |  | 45 | 1500 |  |  |  |  |  | 
CC(=O)c1ccc(C#C[C@@]2(O)CC[C@H]3[C@H](CC[C@@H]4[C@@H]3CC[C@]3(C)[C@@H](C(C)=O)CC[C@@H]43)C2)cc1 |  | 100 |  | 1.4 | 0.91 | 8.2 |  |  |  |  |  |  |  |  | 13.2 | 9.2 | 97 | 2.8 |  | 
CC(=O)[C@H]1CC[C@H]2[C@@H]3CC[C@@H]4C[C@@](O)(C#Cc5ccc(N)cc5)CC[C@]4(C)[C@H]3CC[C@]12C |  | 13 |  |  |  | > 1000 |  | 17 |  |  |  |  | 96 | 11800 |  |  |  |  | 84 | 
CC(=O)c1ccc(C#C[C@@]2(O)CC[C@@]3(C)[C@H](CC[C@@H]4[C@@H]3CC[C@]3(C)[C@@H](C(C)=O)CC[C@@H]43)C2)cc1 |  | 75 |  | 1.2 | 0.94 | 6.6 |  |  |  |  |  |  |  |  | 10 | 7.4 | 106 | 8.2 |  | 10

— ChEMBL document CHEMBL1130204, “3 alpha-Hydroxy-3 beta-(phenylethynyl)-5 beta-pregnan-20-ones: synthesis and pharmacological activity of neuroactive steroids with high affinity for GABAA receptors” (J Med Chem, 1997)
